In ChEMBL document CHEMBL1132354, “Novel antidiabetic and hypolipidemic agents. 5. Hydroxyl versus benzyloxy containing chroman derivatives” (J Med Chem, 1999):

Tests used:
[1] = The Tmax value in female wistar rat at 100 mg/kg, p.o. dose; assay type: ADME, organism-based; design: dose 100 mg/kg, route oral; conditions: in vivo, po
Summary of the method: (§1)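 Wistar rats, 200–225 g, fasted 12 h with free access to water and fed 3 h after dosing. Single dose of 100 mg/kg p.o. given as a 0.5% CMC suspension. Retro-orbital blood, 0.4 mL, taken into heparinized tubes at several time points. Plasma drug measured by HPLC with fluorescence detection on a C18 column. Parameters from noncompartmental analysis, AUC by trapezoidal rule. Four rats per group, mean ± SD.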

Rattus norvegicus [2] = assay: (§2) The AUC(0-infinitive) value in female wistar rat at 100 mg/kg, p.o. dose; assay type: ADME, organism-based; design: time infinity, dose 100 mg/kg, route oral; unit not given here; conditions: in vivo, po; summary of the method: as §1
Rattus norvegicus [3] = assay: (§3) The AUC(0-t)value in female wistar rat at 100 mg/kg, p.o. dose; assay type: ADME, organism-based; design: dose 100 mg/kg, route oral; unit not given here; conditions: in vivo, po; summary of the method: as §1
[4] = The Cmax value in female wistar rat at 100 mg/kg, p.o. dose; assay type: ADME, organism-based; design: dose 100 mg/kg, route oral; conditions: in vivo, po; summary of the method: as §1
[5] = The Kel value in female wistar rat at 100 mg/kg, p.o. dose; assay type: ADME, organism-based; design: dose 100 mg/kg, route oral; conditions: in vivo, po; summary of the method: as §1
Mus musculus [6] = assay: The compound was tested for percent reduction in plasma triglyceride after 6 days of treatment at a dose of 100 mg/kg/day (oral gavage) in mice; assay type: functional
Summary of the method: (§4)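 Male C57BL/KsJ-db/db mice, 8 weeks old, chow ad libitum, grouped by similar starting plasma glucose (n = 4–6 per group). Dosed orally by gavage in 0.5% CMC vehicle (10 mL/kg) daily for 6 days. Retro-orbital blood taken 1 h post-dose on days 0 and 6. Plasma glucose and triglyceride measured with kits. % reduction = {1−[(TT/OT)/(TC/OC)]}×100 versus vehicle controls, mean ± SE.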

Mus musculus [7] = assay: The compound was tested for percent reduction in plasma glucose after 6 days of treatment at a dose of 100 mg/kg/day (oral gavage) in mice; assay type: functional; summary of the method: as §4
[8] = target: T1, Peroxisome proliferator-activated receptor alpha (Homo sapiens) (UniProt Q07869); assay: Fold activation against Peroxisome proliferator activated receptor alpha (50 uM)
T1 sequence (whole entry): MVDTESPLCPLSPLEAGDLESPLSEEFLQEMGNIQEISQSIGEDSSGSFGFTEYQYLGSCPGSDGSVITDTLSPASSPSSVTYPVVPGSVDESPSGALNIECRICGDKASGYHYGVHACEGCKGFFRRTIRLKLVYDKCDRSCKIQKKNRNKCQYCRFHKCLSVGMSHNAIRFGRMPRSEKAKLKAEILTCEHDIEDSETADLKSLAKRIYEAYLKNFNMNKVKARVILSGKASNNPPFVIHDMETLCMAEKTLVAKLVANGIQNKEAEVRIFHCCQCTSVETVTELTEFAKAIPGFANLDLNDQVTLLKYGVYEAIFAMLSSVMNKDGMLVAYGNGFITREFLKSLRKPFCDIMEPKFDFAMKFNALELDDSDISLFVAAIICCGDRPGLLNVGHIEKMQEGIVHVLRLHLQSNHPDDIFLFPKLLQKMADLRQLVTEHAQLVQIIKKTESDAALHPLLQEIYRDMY
Summary of the method: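 GAL4 fusion of human PPARα LBD (aa 167–468) with a GAL4-response-element luciferase reporter, transiently transfected into HEK-293 cells. Cells kept in DMEM with 10% delipidated serum, seeded 43 h post-transfection, then treated at 50 μM. DMSO (1:1000) served as blank. Luciferase read as fold activation over untreated cells. Mean of three to four experiments.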

[9] = The half life value in female wistar rat at 100 mg/kg, p.o. dose; assay type: ADME, organism-based; design: dose 100 mg/kg, route oral; conditions: in vivo, po; summary of the method: as §1
Mus musculus [10] = assay: The compound was tested for percent reduction in plasma triglyceride after 6 days of treatment at 30 mg/kg/day in mice; assay type: functional; summary of the method: as §4
Mus musculus [11] = assay: The compound was tested for percent reduction in plasma glucose after 6 days of treatment at 30 mg/kg/day in mice; assay type: functional; summary of the method: as §4
Mus musculus [12] = assay: The compound was tested for percent reduction in plasma triglyceride after 6 days of treatment at 30 mg/kg/day; assay type: functional; summary of the method: as §4
Mus musculus [13] = assay: The compound was tested for percent reduction in plasma triglyceride after 6 days of treatment at 100 mg/kg/day in mice; assay type: functional; summary of the method: as §4
[14] = The Tmax value in male wistar rat at 100 mg/kg, p.o. dose; assay type: ADME, organism-based; design: dose 100 mg/kg, route oral; conditions: in vivo, po; summary of the method: as §1
Rattus norvegicus [15] = assay: The AUC(0-infinitive) value in male wistar rat at 100 mg/kg, p.o. dose; assay type: ADME, organism-based; design: time infinity, dose 100 mg/kg, route oral; conditions: in vivo, po; summary of the method: as §1
Rattus norvegicus [16] = assay: The AUC(0-t)value in male wistar rat at 100 mg/kg, p.o. dose; assay type: ADME, organism-based; design: dose 100 mg/kg, route oral; conditions: in vivo, po; summary of the method: as §1
[17] = The Cmax value in male wistar rat at 100 mg/kg, p.o. dose; assay type: ADME, organism-based; design: dose 100 mg/kg, route oral; conditions: in vivo, po; summary of the method: as §1
[18] = The Kel value in male wistar rat at 100 mg/kg, p.o. dose; assay type: ADME, organism-based; design: dose 100 mg/kg, route oral; conditions: in vivo, po; summary of the method: as §1
[19] = The half life value in male wistar rat at 100 mg/kg, p.o. dose; assay type: ADME, organism-based; design: dose 100 mg/kg, route oral; conditions: in vivo, po; summary of the method: as §1
Mus musculus [20] = assay: The compound was tested for percent reduction in plasma glucose after 6 days of treatment at a dose of 100 mg/kg/day in mice; assay type: functional; summary of the method: as §4
Mus musculus [21] = assay: The compound was tested for percent reduction in plasma triglyceride after 6 days of treatment at a dose of 200 mg/kg/day (oral gavage) in mice; assay type: functional; summary of the method: as §4
Mus musculus [22] = assay: The compound was tested for percent reduction in plasma glucose after 6 days of treatment at a dose of 200 mg/kg/day (oral gavage) in mice; assay type: functional; summary of the method: as §4
Rattus norvegicus [23] = assay: as §2; assay type: ADME, organism-based; design: time infinity, dose 100 mg/kg, route oral; conditions: in vivo, po; summary of the method: as §1
Rattus norvegicus [24] = assay: The AUC(0-t)value in female wistar rat at 100 mg/kg, p.o. dose […]; assay type: ADME, organism-based; design: dose 100 mg/kg, route oral; conditions: in vivo, po
Rattus norvegicus [25] = assay: as §3; assay type: ADME, organism-based; design: dose 100 mg/kg, route oral; conditions: in vivo, po; summary of the method: as §1
Mus musculus [26] = assay: The compounds(21:4) were tested for percent reduction in plasma glucose after 6 days of treatment at 200 mg/kg/day(oral gavage) in mice; assay type: functional; summary of the method: as §4
Mus musculus [27] = assay: The compounds(3:7) were tested for percent reduction in plasma glucose after 6 days of treatment at 200 mg/kg/day(oral gavage) in mice; assay type: functional; summary of the method: as §4
Mus musculus [28] = assay: The compound was tested for percent reduction in plasma triglyceride after 6 days of treatment at a dose of 100 mg/kg/day in mice; assay type: functional; summary of the method: as §4

## Cc1c(C)c2c(c(C)c1O)CCC(C)(COc1ccc(/C=C3\SC(=O)NC3=O)cc1)O2 (configuration not stated)
[1]
  Tmax: 1.75 h
Rattus norvegicus [2]
  AUC: 3.12
Rattus norvegicus [3]
  AUC: 2.44
[4]
  Cmax: 680 ng/mL
[5]
  k el: 6.94e-05 s⁻¹
Mus musculus [6]
  Reduction: 26%
Mus musculus [7]
  Reduction: 62%
[8]
  Fold activation: 0.58
[9]
  half-life: 2.82 h

## Cc1c(C)c2c(c(C)c1OCc1ccccc1)CCC(C)(CN1CCC[C@H]1COc1ccc(/C=C3\SC(=O)[N-]C3=O)cc1)O2.[Na+] (some centres not stated)
Mus musculus [10]
  Reduction: 58%
Mus musculus [11]
  Reduction: 8%

## Cc1c(C)c2c(c(C)c1OCc1ccccc1)CCC(C)(CN1CCC[C@H]1COc1ccc(/C=C3\SC(=O)NC3=O)cc1)O2 (some centres not stated)
Mus musculus [12]
  Reduction: 26%
Mus musculus [11]
  Reduction: 41%
Mus musculus [7]
  Reduction: 68%

## Cc1c(C)c2c(c(C)c1OCc1ccccc1)CCC(C)(CN1CCC[C@H]1COc1ccc(CC3SC(=O)NC3=O)cc1)O2 (some centres not stated)
Mus musculus [11]
  Reduction: 23%
Mus musculus [7]
  Reduction: 26%

## Cc1c(C)c2c(c(C)c1O)CCC(C)(CN1CCC[C@H]1COc1ccc(/C=C3\SC(=O)NC3=O)cc1)O2 (some centres not stated)
Mus musculus [13]
  Reduction: 36%
Mus musculus [7]
  Reduction: 37%

## Cc1c(C)c2c(c(C)c1O)CCC(C)(COc1ccc(CC3SC(=O)NC3=O)cc1)O2 (configuration not stated) [TROGLITAZONE]
[14]
  Tmax: 2 h
Rattus norvegicus [15]
  AUC: 5.68 µg/h/mL
Rattus norvegicus [16]
  AUC: 5.09 µg/h/mL
[17]
  Cmax: 770 ng/mL
[18]
  k el: 5.28e-05 s⁻¹
[19]
  half-life: 3.9 h
Mus musculus [20]
  Reduction: 26%
Mus musculus [21]
  Reduction: 50%
Mus musculus [22]
  Reduction: 24%

## Cc1c(C)c2c(c(C)c1O)CCC(C)(CN(C)CCOc1ccc(/C=C3\SC(=O)NC3=O)cc1)O2 (configuration not stated)
[1]
  Tmax: 1.38 h
[4]
  Cmax: 9920 ng/mL
Rattus norvegicus [23]
  AUC: 44.94 µg/h/mL
Rattus norvegicus [24]
  AUC: 44.2 µg/h/mL
[5]
  k el: 0.000106 s⁻¹
Mus musculus [22]
  Reduction: 36%

## Cc1c(C)c2c(c(C)c1OCc1ccccc1)CCC(C)(CN1CCC[C@@H](Oc3ccc(/C=C4\SC(=O)NC4=O)cc3)C1)O2 (some centres not stated)
Mus musculus [13]
  Reduction: 24%
Mus musculus [7]
  Reduction: 5%

## Cc1c(C)c2c(c(C)c1O)CCC(C)(CN(C)CCOc1ccc(CC3SC(=O)NC3=O)cc1)O2 (configuration not stated)
Mus musculus [22]
  Reduction: 3%

## Cc1c(C)c2c(c(C)c1OCc1ccccc1)CCC(C)(CN1CCC[C@H]1COc1ccc(CC3SC(=O)[N-]C3=O)cc1)O2.[Na+] (some centres not stated)
Mus musculus [10]
  Reduction: 66%
Mus musculus [11]
  Reduction: 36%

## Cc1c(C)c2c(c(C)c1OCc1ccccc1)CCC(C)(COc1ccc(/C=C3\SC(=O)NC3=O)cc1)O2 (configuration not stated)
[1]
  Tmax: 4.33 h
Rattus norvegicus [2]
  AUC: 18.5
Rattus norvegicus [3]
  AUC: 14.4
[4]
  Cmax: 1090 ng/mL
[5]
  k el: 1.94e-05 s⁻¹
Mus musculus [6]
  Reduction: 38%
Mus musculus [7]
  Reduction: 39%
[8]
  Fold activation: 0.67
[9]
  half-life: 10.4 h

## Cc1c(C)c2c(c(C)c1OCc1ccccc1)CCC(C)(CN(C)CCOc1ccc(/C=C3\SC(=O)NC3=O)cc1)O2 (configuration not stated)
[1]
  Tmax: 3.25 h
[4]
  Cmax: 4120 ng/mL
Rattus norvegicus [23]
  AUC: 34.49 µg/h/mL
Rattus norvegicus [25]
  AUC: 27.47 µg/h/mL
[5]
  k el: 4.17e-05 s⁻¹
Mus musculus [22]
  Reduction: 45%
[9]
  half-life: 4.87 h

## Cc1c(C)c2c(c(C)c1OCc1ccccc1)CCC(C)(CN1CCC[C@@H](Oc3ccc(/C=C4\SC(=O)NC4=O)cc3)C1)O2.Cc1c(C)c2c(c(C)c1OCc1ccccc1)CCC(C)(CN1CCC[C@H]1COc1ccc(/C=C3\SC(=O)NC3=O)cc1)O2 (some centres not stated)
Mus musculus [26]
  Reduction: 52%
Mus musculus [27]
  Reduction: 53%

## Cc1c(C)c2c(c(C)c1OCc1ccccc1)CCC(C)(COc1ccc(CC3SC(=O)NC3=O)cc1)O2 (configuration not stated)
[1]
  Tmax: 3.33 h
[14]
  Tmax: 4.33 h
Rattus norvegicus [2]
  AUC: 29.76
Rattus norvegicus [15]
  AUC: 21.02 µg/h/mL
Rattus norvegicus [3]
  AUC: 15.83
Rattus norvegicus [16]
  AUC: 14.26 µg/h/mL
[4]
  Cmax: 1830 ng/mL
[17]
  Cmax: 2170 ng/mL
[5]
  k el: 2.22e-05 s⁻¹
[18]
  k el: 3.33e-05 s⁻¹
[19]
  half-life: 5.78 h
Mus musculus [20]
  Reduction: 64%
Mus musculus [28]
  Reduction: 34%
[8]
  Fold activation: 1.79
[9]
  half-life: 9.27 h

## Cc1c(C)c2c(c(C)c1OCc1ccccc1)CCC(C)(CN1CCC[C@H]1COc1ccc(CC3SC(=O)NC3=O)cc1)O2.Cl (some centres not stated)
Mus musculus [11]
  Reduction: 12%
